ChEMBL document CHEMBL4017538, “Vitamin D Analogues with a p-Hydroxyphenyl Group at the C25 Position: Crystal Structure of Vitamin D Receptor Ligand-Binding Domain Complexed with the Ligand Explains the Mechanism Underlying Full Antagonistic Action” (J Med Chem, 2017)
Active and inactive are the calls of the source. No cut-off for these calls is given here.

Key:
[1] = target: T1, Vitamin D3 receptor (Homo sapiens) (UniProt P11473); assay: Antagonist activity at human vitamin D receptor expressed in African green monkey COS7 cells assessed as inhibition of 1,25D3-induced transactivation after 16 hrs by dual luciferase reporter gene assay; format: cell-based
T1 sequence (whole entry): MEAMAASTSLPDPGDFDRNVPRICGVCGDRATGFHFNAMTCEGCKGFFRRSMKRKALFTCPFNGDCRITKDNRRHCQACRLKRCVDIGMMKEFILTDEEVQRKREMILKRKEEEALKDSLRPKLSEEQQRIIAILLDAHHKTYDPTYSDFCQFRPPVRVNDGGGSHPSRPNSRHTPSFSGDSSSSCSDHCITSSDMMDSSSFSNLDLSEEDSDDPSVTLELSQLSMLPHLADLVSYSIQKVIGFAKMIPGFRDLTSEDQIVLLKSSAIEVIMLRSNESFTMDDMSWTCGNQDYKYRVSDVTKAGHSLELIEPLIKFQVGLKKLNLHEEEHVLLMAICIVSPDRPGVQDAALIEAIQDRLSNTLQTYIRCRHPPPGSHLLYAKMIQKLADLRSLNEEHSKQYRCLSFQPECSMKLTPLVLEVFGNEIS
Procedure, shortened: (§1)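 Cells were co-transfected with full-length human VDR expression plasmid (pCMX-hVDR), a luciferase reporter carrying three copies of mouse osteopontin VDRE (SPPx3-TK-Luc), and a sea pansy luciferase internal control (pRL-CMV), then read by dual luciferase assay. Activity is scaled so that 10−8 M 1,25D3 equals 1 in Cos7 and 10−9 M 1,25D3 equals 1 in HEK293. Inhibition was tested in the presence of 1,25D3.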

Vitamin D3 receptor [2] = target: T2, Vitamin D3 receptor (Homo sapiens, UniProt P11473); assay: Displacement of [3H]-1,25-(OH)2D3 from N-terminal GST-tagged human recombinant vitamin D receptor ligand binding domain expressed in Escherichia coli BL21 (DE3) pLys S after 16 hrs
T2 sequence (P11473 whole entry): T1 sequence (whole entry)

[3] = target: T1, Vitamin D3 receptor (Homo sapiens); assay: Partial agonist activity at human vitamin D receptor expressed in HEK293 cells after 16 hrs by dual luciferase reporter gene assay; format: cell-based; procedure, shortened: as §1
[4] = target: T1, Vitamin D3 receptor (Homo sapiens); assay: Ratio of 1,25-(OH)2D3 IC50 to test compound IC50 for displacement of [3H]-1,25-(OH)2D3 from N-terminal GST-tagged human recombinant vitamin D receptor ligand binding domain expressed in Escherichia coli BL21 (DE3) pLys S after 16 hrs
[5] = target: T1, Vitamin D3 receptor (Homo sapiens); assay: Antagonist activity at VP16-fused human vitamin D receptor in HEK293 cells assessed as inhibition of ligand-induced GAL4-fused SRC1 coactivator recruitment by dual luciferase assay; format: cell-based
[6] = target: T1, Vitamin D3 receptor (Homo sapiens); assay: Agonist activity at human vitamin D receptor expressed in African green monkey COS7 cells after 16 hrs by dual luciferase reporter gene assay; format: cell-based; procedure, shortened: as §1
[7] = target: T1, Vitamin D3 receptor (Homo sapiens); assay: Antagonist activity at VP16-fused human vitamin D receptor in HEK293 cells assessed as inhibition of ligand-induced GAL4-fused RXRalpha recruitment by dual luciferase assay; format: cell-based
Vitamin D3 receptor [8] = target: T2, Vitamin D3 receptor

Compound	antagonist activity (qualitative) [1]	IC50 (Vitamin D3 receptor [2]) [nM]	Activity [3]	relative affinity (IC50 ref/IC50 test) [4]	inhibition [5]	Activity [6]	inhibition [7]	IC50 (Vitamin D3 receptor [8]) [nM]
C=C1[C@H](O)CC(=C/C=C2\CCC[C@]3(C)[C@@H]([C@H](C)CCCC(=O)c4ccc(O)cc4)CC[C@@H]23)C[C@H]1O	Active	84	Active	0.006	–	–	–	–
C=C1[C@H](O)CC(=C/C=C2\CCC[C@]3(C)[C@@H]([C@H](C)CCCC(O)(c4ccc(O)cc4)c4ccc(O)cc4)CC[C@@H]23)C[C@H]1O	–	520	–	0.00096	Active	inactive	Active	800
C=C1[C@H](O)CC(=C/C=C2\CCC[C@]3(C)[C@@H]([C@H](C)CCCC(O)c4ccc(O)cc4)CC[C@@H]23)C[C@H]1O (stereo partly specified)	Active	36	Active	0.0044	–	–	–	–
C=C1[C@H](O)CC(=C/C=C2\CCC[C@]3(C)[C@@H]([C@H](C)CCCC(OC)c4ccc(O)cc4)CC[C@@H]23)C[C@H]1O (stereo partly specified)	–	102	–	0.0049	–	–	–	–
C=C1[C@H](O)CC(=C/C=C2\CCC[C@]3(C)[C@@H]([C@H](C)[C@@H](CCCC)CCC(=O)c4ccc(O)cc4)CC[C@@H]23)C[C@H]1O	–	20	–	0.028	Active	inactive	inactive	–
C=C1[C@H](O)CC(=C/C=C2\CCC[C@]3(C)[C@@H]([C@H](C)[C@@H](CCCC)CCC(O)c4ccc(O)cc4)CC[C@@H]23)C[C@H]1O (stereo partly specified)	Dose-dependent effect	17	Active	0.0094	–	inactive	–	–
C=C1[C@H](O)CC(=C/C=C2\CCC[C@]3(C)[C@@H]([C@H](C)[C@@H](CCCC)CCC(O)(c4ccc(O)cc4)c4ccc(O)cc4)CC[C@@H]23)C[C@H]1O	–	130	–	0.0042	Active	inactive	inactive	400
C=C1[C@H](O)CC(=C/C=C2\CCC[C@]3(C)[C@@H]([C@H](C)[C@@H](CCCC)CCC(OC)c4ccc(O)cc4)CC[C@@H]23)C[C@H]1O (stereo partly specified)	Active	23	Active	0.031	–	–	–	–
